The record followed here is ChEMBL document CHEMBL1149232, “An aminomethylpyrimidine DPP-IV inhibitor with improved properties” (Bioorg Med Chem Lett, 2004).

Data set [1] in a line: Octanol water partition coefficient was determined at pH 7.4. Format: physicochemical.
Data set [2] deals with Cytochrome P450 3A4 (Homo sapiens, UniProt P08684). Kind of data set: Inhibition of human liver microsome Cytochrome P3A4. Format: microsomes. In short, it runs like this: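 CYP3A4 inhibition was measured by a published fluorometric method using BFC as the substrate.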
Sequence of Cytochrome P450 3A4 (P08684 whole entry): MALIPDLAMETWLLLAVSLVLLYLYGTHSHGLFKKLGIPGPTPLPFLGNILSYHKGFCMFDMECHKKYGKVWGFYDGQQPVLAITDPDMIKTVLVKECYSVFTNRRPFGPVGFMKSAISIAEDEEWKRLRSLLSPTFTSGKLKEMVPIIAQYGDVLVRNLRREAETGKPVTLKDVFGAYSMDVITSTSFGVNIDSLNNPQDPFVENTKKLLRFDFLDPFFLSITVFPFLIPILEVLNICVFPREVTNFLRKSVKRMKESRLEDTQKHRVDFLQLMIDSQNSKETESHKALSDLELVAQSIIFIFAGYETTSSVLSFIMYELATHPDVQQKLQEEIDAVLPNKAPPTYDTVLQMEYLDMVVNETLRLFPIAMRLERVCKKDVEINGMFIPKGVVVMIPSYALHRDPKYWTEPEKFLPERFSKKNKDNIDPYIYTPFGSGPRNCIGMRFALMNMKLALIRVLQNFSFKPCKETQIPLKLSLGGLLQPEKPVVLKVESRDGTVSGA
A general note: Microsomes from liver hold many membrane-bound enzymes, among them those of drug oxidation.

As a reminder, the logD is lipophilicity at a set pH, counting ionised and neutral species. Low readings indicate lower lipophilicity, high ones higher lipophilicity. For orientation: IC50 means the point on the concentration scale where inhibition reaches its midpoint. Higher therefore signals a need for much substance.

Take `NCc1c(N)nc(N)nc1-c1ccc(Cl)cc1Cl`: the logD in data set [1] turned out to be 0.4. On to `NCc1c(N)nc(-c2ccccc2)nc1-c1ccc(Cl)cc1Cl`, for which the logD in data set [1] was found to be 3. In data set [2], this compound displayed an IC50 of 5.4 µM. Regarding `COc1nc(N)c(CN)c(-c2ccc(Cl)cc2Cl)n1`, in data set [1], the logD turned out to be 1.6. The same measure, in the same setting: under `Cc1nc(N)c(CN)c(-c2ccc(Cl)cc2Cl)n1` stands 1.4.
